Laboratory results published in ChEMBL document CHEMBL1122917, “Vinblastin-23-oyl amino acid derivatives: chemistry, physicochemical data, toxicity, and antitumor activities against P388 and L1210 leukemias” (J Med Chem, 1985).

What was measured:
Type in all cases: functional
[1] = test system: Mus musculus; experiment: Number of survivors on 60th day at dose 1.5 mg/kg/day in 10 mice implanted with P388 leukemia cell line; 0/10
[2] = test system: Mus musculus; experiment: Number of survivors of DBA2 mice on 60th day after inoculation with L1210 leukemia cell line intravenously at a dose of 1.5 mg/kg/day; 0/10; details: route intravenous
[3] = test system: Mus musculus; experiment: Number of survivors of DBA2 mice on 60th day after inoculation with L1210 leukemia cell line intravenously at a dose of 0.5 mg/kg/day; 0/10; details: route intravenous
[4] = test system: Mus musculus; experiment: Number of survivors of DBA2 mice on 60th day after inoculation with L1210 leukemia cell line intravenously at a dose of 6.5 mg/kg/day; 0/10; details: route intravenous
[5] = test system: Mus musculus; experiment: Percent increase in life span at dose 0.5 mg/kg/day in 10 mice implanted with P388 leukemia cell line
[6] = test system: Mus musculus; experiment: Percent increase in life span at dose 3 mg/kg/day in 10 mice implanted with P388 leukemia cell line; 0/10
[7] = test system: Mus musculus; experiment: Percent increase in life span at dose 2.5 mg/kg/day in 7 mice implanted with P388 leukemia cell line for 1,8,15 scheduled days from Exp-1
[8] = test system: Mus musculus; experiment: Number of survivors on 30th day at dose 3 mg/kg/day in 9 mice implanted with P388 leukemia cell line; 0/10
[9] = test system: Mus musculus; experiment: Number of survivors on 60th day at dose 2.5 mg/kg/day in 10 mice implanted with P388 leukemia cell line; 0/10
[10] = test system: Mus musculus; experiment: Number of survivors on 60th day at dose 2 mg/kg/day in 10 mice implanted with P388 leukemia cell line for 1st scheduled day; 0/10
[11] = test system: Mus musculus; experiment: Percent increase in life span at dose 2.5 mg/kg/day in 7 mice implanted with P388 leukemia cell line for 1,8,15 scheduled days from Exp-2
[12] = test system: Mus musculus; experiment: Number of survivors on 60th day at dose 3 mg/kg/day in 10 mice implanted with P388 leukemia cell line; 0/9
[13] = test system: Mus musculus; experiment: Number of survivors on 30th day at dose 8 mg/kg/day in 10 mice implanted with P388 leukemia cell line; 0/10
[14] = test system: Mus musculus; experiment: Number of survivors on 30th day at dose 5 mg/kg/day in 10 mice implanted with P388 leukemia cell line; 0/10
[15] = test system: Mus musculus; experiment: Number of survivors on 30th day at dose 2.5 mg/kg/day in 10 mice implanted with P388 leukemia cell line; 0/10
[16] = test system: Mus musculus; experiment: Number of survivors on 30th day at dose 4 mg/kg/day in 10 mice implanted with P388 leukemia cell line;5/10
[17] = test system: Mus musculus; experiment: Number of survivors on 30th day at dose 9 mg/kg/day in 10 mice implanted with P388 leukemia cell line; […]
[18] = test system: Mus musculus; experiment: Number of survivors of DBA2 mice on 30th day after inoculation with L1210 leukemia cell line intraperitoneally at a dose of 4 mg/kg/day; 0/10; details: route intraperitoneal
[19] = test system: Mus musculus; experiment: Number of survivors on 60th day at dose 10 mg/kg/day in 10 mice implanted with P388 leukemia cell line; 0/10
[20] = test system: Mus musculus; experiment: Number of survivors on 60th day at dose 11 mg/kg/day in 10 mice implanted with P388 leukemia cell line; 0/10
[21] = test system: Mus musculus; experiment: Percent increase in life span at dose 10 mg/kg/day in 10 mice implanted with P388 leukemia cell line
How it was run: (§1)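 Female DBA2 mice inoculated iv on day 0 with 10^4 P388 cells; single iv treatment on day 1 with drug as sulfate salt in physiological saline. Survival followed; %ILS from all deaths and survivors as (T/C × 100) − 100, maximal MST 30 days; survivors counted on days 30 and 60. Most experiments confirmed three times.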

[22] = test system: Mus musculus; experiment: Number of survivors on 60th day at dose 4 mg/kg/day in 10 mice implanted with P388 leukemia cell line; 2/10
[23] = test system: Mus musculus; experiment: Number of survivors on 60th day at dose 4 mg/kg/day in 7 mice implanted with P388 leukemia cell line for 1,8,15 acheduled days form Exp-1; 0/10
[24] = test system: Mus musculus; experiment: Number of survivors on 30th day at dose 6 mg/kg/day in 10 mice implanted with P388 leukemia cell line; 0 /10
[25] = test system: Mus musculus; experiment: Number of survivors of DBA2 mice on 30th day after inoculation with L1210 leukemia cell line intravenously at a dose of 10 mg/kg/day; 0/10; details: route intravenous
[26] = test system: Mus musculus; experiment: Percent increase in life span of DBA2 mice after inoculation with L1210 leukemia intravenously at a dose of 10 mg/kg per day; details: route intravenous
[27] = test system: Mus musculus; experiment: Percent increase in life span at dose 6 mg/kg/day in 7 mice implanted with P388 leukemia cell line for 1,8,15 schedule days from Exp-2
[28] = test system: Mus musculus; experiment: Percent increase in life span of DBA2 mice after inoculation with L1210 leukemia intravenously at a dose of 55 mg/kg per day; details: route intravenous
How it was run: (§2)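 Female DBA2 mice inoculated iv on day 0 with 10^4 L1210 cells; drugs given iv as sulfate salts in physiological saline, mostly once on day 1. %ILS from all deaths and survivors as (T/C × 100) − 100; survivors scored on days 30 and 60.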

[29] = test system: Mus musculus; experiment: Percent increase in life span of DBA2 mice after inoculation with L1210 leukemia intravenously at a dose of 65 mg/kg per day; details: route intravenous; how it was run: as §2
[30] = test system: Mus musculus; experiment: Percent increase in life span at dose 60 mg/kg/day in 10 mice implanted with P388 leukemia cell line for 1st schedule day
[31] = test system: Mus musculus; experiment: Percent increase in life span at dose 60 mg/kg/day in 10 mice implanted with P388 leukemia cell line; how it was run: as §1
[32] = test system: Mus musculus; experiment: Number of survivors on 30th day at dose 55 mg/kg/day in 10 mice implanted with P388 leukemia cell line for1,5,9 scheduled days; 2/10
[33] = test system: Mus musculus; experiment: Number of survivors on 60th day at dose 60 mg/kg/day in 10 mice implanted with P388 leukemia cell line 1,5,9 scheduled days; 3/10
[34] = test system: Mus musculus; experiment: Number of survivors on 30th day at dose 20 mg/kg/day in 10 mice implanted with P388 leukemia cell line; 0/10
[35] = test system: Mus musculus; experiment: Number of survivors of DBA2 mice on 60th day after inoculation with L1210 leukemia cell line intravenously at a dose of 65 mg/kg/day; 0/10; details: route intravenous
[36] = test system: Mus musculus; experiment: Number of survivors on 60th day at dose 55 mg/kg/day in 10 mice implanted with P388 leukemia cell line for 1,5,9 scheduled days; 1/10
[37] = test system: Mus musculus; experiment: Percent increase in life span at dose 55 mg/kg/day in 10 mice implanted with P388 leukemia cell line; how it was run: as §1
[38] = test system: Mus musculus; experiment: Number of survivors on 30th day at dose 60 mg/kg/day in 10 mice implanted with P388 leukemia cell line 1,5,9 scheduled days; 9/9
[39] = test system: Mus musculus; experiment: Number of survivors of DBA2 mice on 30th day after inoculation with L1210 leukemia cell line intravenously at a dose of 65 mg/kg/day; 0/10; details: route intravenous
[40] = test system: Mus musculus; experiment: 7 Percent increase in life span at dose 75 mg/kg/day in 7 mice implanted with P388 leukemia cell line for 1,8,15 schedule day in Exp-1

CC[C@]1(O)C[C@H]2CN(CCc3c([nH]c4ccccc34)[C@@](C(=O)OC)(c3cc4c(cc3OC)N(C=O)[C@H]3[C@@](O)(C(=O)OC)[C@H](OC(C)=O)[C@]5(CC)C=CCN6CC[C@]43[C@@H]65)C2)C1 [VINCRISTINE]
Survivors [1]: 0
Survivors [2]: 0
Survivors [3]: 0
Survivors [4]: 0
ILS at 0.5 mg/kg/day [5]: 4%

CC[C@]1(O)C[C@@H]2CN(CCc3c([nH]c4ccccc34)[C@@](C(=O)OC)(c3cc4c(cc3OC)N(C)[C@H]3[C@@](O)(C(N)=O)[C@H](O)[C@]5(CC)C=CCN6CC[C@]43[C@@H]65)C2)C1 [VINDESINE]
ILS at 3 mg/kg/day [6]: 49.2%
ILS at 2.5 mg/kg/day [7]: 31%
Survivors [8]: 0
Survivors [9]: 0
Survivors [10]: 0
ILS at 2.5 mg/kg/day [11]: 13%
Survivors [12]: 0
Survivors [13]: 0
Survivors [14]: 0
Survivors [15]: 0

CC[C@]1(O)C[C@@H]2CN(CCc3c([nH]c4ccccc34)[C@@](C(=O)OC)(c3cc4c(cc3OC)N(C)[C@H]3[C@@](O)(C(=O)OC)[C@H](OC(C)=O)[C@]5(CC)C=CCN6CC[C@]43[C@@H]65)C2)C1 [VINBLASTINE]
Survivors [16]: 5
Survivors [17]: 1
Survivors [18]: 0
Survivors [19]: 0
Survivors [20]: 0
ILS at 10 mg/kg/day [21]: 81%
Survivors [22]: 2
Survivors [23]: 0
Survivors [24]: 0

CCOC(=O)[C@@H](NC(=O)[C@@]1(O)[C@H](O)[C@]2(CC)C=CCN3CC[C@@]4(c5cc([C@@]6(C(=O)OC)C[C@H]7C[N@](CCc8c6[nH]c6ccccc86)C[C@](O)(CC)C7)c(OC)cc5N(C)[C@@]14C)[C@@H]32)[C@@H](C)CC
Survivors [25]: 0
ILS at 10 mg/kg/day [26]: 27%
ILS at 6 mg/kg/day [27]: 200%

CCOC(=O)[C@H](Cc1c[nH]c2ccccc12)NC(=O)[C@@]1(O)[C@H](O)[C@]2(CC)C=CCN3CC[C@@]4(c5cc([C@@]6(C(=O)OC)C[C@H]7C[N@](CCc8c6[nH]c6ccccc86)C[C@](O)(CC)C7)c(OC)cc5N(C)[C@@]14C)[C@@H]32
ILS at 55 mg/kg/day [28]: 55.3%
ILS at 65 mg/kg/day [29]: 71%
ILS at 60 mg/kg/day [30]: > 224%
ILS at 60 mg/kg/day [31]: > 178%
Survivors [32]: 2
Survivors [33]: 3
Survivors [34]: 0
Survivors [35]: 0
Survivors [36]: 1
ILS at 55 mg/kg/day [37]: > 183%
Survivors [38]: 9
Survivors [39]: 0
ILS at 75 mg/kg/day [40]: 108%
